Tests used:
[1] = Partition coefficient, log D of the compound at pH 7.4 by HPLC analysis; assay type: physicochemical; details: octanol/water
Method in brief: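 LogD at pH 7.4 measured with a chromatographic gLogD technique.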

[2] = (§1) Intrinsic clearance in mouse liver microsomes at 1 uM by LC/MS analysis; assay type: ADME, Microsome; details: liver microsomes, read-out: CLH
Method in brief: (§2)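 Mouse hepatic microsomes; in vitro intrinsic clearance from compound degradation during incubation, expressed as μL/min/mg.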

[3] = Drug metabolism in mouse liver microsomes assessed as mono-oxygenation at 1 uM by LC/MS analysis; assay type: ADME, Microsome
Liver [4] = assay: as §1; assay type: ADME, Microsome; details: microsomes, 1 µM; method in brief: as §2
[5] = Drug metabolism in mouse liver microsomes assessed as bis-oxygenation at 1 uM by LC/MS analysis; assay type: ADME, Microsome
[6] = Drug metabolism in mouse liver microsomes assessed as morpholine ring cleavage at 1 uM by LC/MS analysis; assay type: ADME, Microsome
[7] = Drug metabolism in mouse liver microsomes assessed as glucuronide metabolite formation at 1 uM by LC/MS analysis; assay type: ADME, Microsome
[8] = Drug metabolism in mouse liver microsomes assessed as O-demethylation at 1 uM by LC/MS analysis; assay type: ADME, Microsome
Liver microsomes [9] = assay: Intrinsic clearance in rat liver microsomes at 1 uM by LC/MS analysis; assay type: ADME, Microsome
Liver microsomes [10] = assay: Half life in rat liver microsomes; assay type: ADME, Microsome
Liver microsomes [11] = assay: Intrinsic clearance in human liver microsomes at 1 uM by LC/MS analysis; assay type: ADME, Microsome
[12] = Volume of distribution at steady state in Sprague-Dawley rat at 1 mg/kg, iv; assay type: ADME, organism-based; design: dose 1 mg/kg, route intravenous; details: in vivo, read-out: Vdss
Method in brief: (§3)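 Male Sprague–Dawley rats, single iv dose as solution in aqueous vehicle with 40% (v/v) propylene glycol; serial plasma concentrations, profiles averaged from n = 2 rats; urine collected for unchanged drug. Half-life, steady-state volume of distribution and plasma clearance taken from plasma concentration–time profiles.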

Rattus norvegicus [13] = assay: Oral bioavailability in Sprague-Dawley rat at 19 mg/kg; assay type: ADME, organism-based; details: in vivo
[14] = Drug metabolism in mouse liver microsomes at 1 uM by LC/MS analysis; assay type: ADME, Microsome
Liver microsomes [15] = assay: Drug metabolism in rat liver microsomes at 1 uM by LC/MS analysis; assay type: ADME, Microsome
Liver [16] = assay: Half life in mouse liver microsomes; assay type: ADME, Microsome
[17] = Cmax in Sprague-Dawley rat at 19 mg/kg, po; assay type: ADME, organism-based; design: dose 19 mg/kg, route oral; details: in vivo
[18] = Apparent terminal half life in Sprague-Dawley rat at 1 mg/kg, iv; assay type: ADME, organism-based; design: dose 1 mg/kg, route intravenous; details: in vivo, read-out: betat1/2(app) (converted); method in brief: as §3
[19] = Plasma clearance in Sprague-Dawley rat at 1 mg/kg, iv; assay type: ADME, organism-based; design: dose 1 mg/kg, route intravenous
Method in brief: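 Male Sprague–Dawley rats given a nominal 1 mg/kg iv dose as a solution in aqueous vehicle containing 40% (v/v) propylene glycol. Plasma concentration–time profiles were measured, with each profile the average of n = 2 rats. Plasma clearance was derived from the iv profile.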

in vivo [20] = details: Sprague-Dawley, rat, po, 19 mg/kg
Liver microsomes [21] = assay: Half life in human liver microsomes; assay type: ADME, Microsome
Liver microsomes [22] = assay: Drug metabolism in human liver microsomes at 1 uM by LC/MS analysis; assay type: ADME, Microsome
[23] = Cmax in Sprague-Dawley rat at 19 mg/kg, ip; assay type: ADME, organism-based; design: dose 19 mg/kg, route intraperitoneal; details: in vivo
[24] = Drug excretion in Sprague-Dawley rat urine at 19 mg/kg, ip; assay type: ADME, organism-based; design: dose 19 mg/kg, route intraperitoneal; details: read-out: Drug excretion
Method in brief: (§4)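 Male Sprague–Dawley rats, nominal 20 mg/kg (19 mg/kg actual ip), given po as an aqueous HPMC suspension or ip as a suspension in aqueous vehicle with 10% DMSO; percentage of the dose excreted unchanged in urine was measured; n = 2 rats per profile.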

[25] = Drug excretion in iv dosed rat urine assessed as glutathione adduct level; assay type: ADME, organism-based; details: in vivo
[26] = Apparent terminal half life in Sprague-Dawley rat at 20 mg/kg, po; assay type: ADME, organism-based; design: dose 20 mg/kg, route oral; details: in vivo, read-out: betat1/2(app) (converted)
[27] = Drug excretion in Sprague-Dawley rat urine at […], iv; assay type: ADME, organism-based; design: dose 4.5 mg/kg, route intravenous; details: read-out: Drug excretion
[28] = Drug degradation assessed as reactivity with reduced glutathione ethyl ester; assay type: physicochemical
[29] = Cmax in Sprague-Dawley rat at 20 mg/kg, po; assay type: ADME, organism-based; design: dose 20 mg/kg, route oral; details: in vivo
[30] = Drug excretion in Sprague-Dawley rat urine at 20 mg/kg, po; assay type: ADME, organism-based; design: dose 20 mg/kg, route oral; details: read-out: Drug excretion; method in brief: as §4
in vivo [31] = details: Sprague-Dawley, rat, ip, 19 mg/kg
[32] = Volume of distribution at steady state in Sprague-Dawley rat at […], iv; assay type: ADME, organism-based; design: dose 4.5 mg/kg, route intravenous; details: in vivo, read-out: Vdss
[33] = Apparent terminal half life in Sprague-Dawley rat at […], iv; assay type: ADME, organism-based; design: dose 4.5 mg/kg, route intravenous; details: in vivo, read-out: betat1/2(app) (converted)
[34] = Plasma clearance in Sprague-Dawley rat at […], iv; assay type: ADME, organism-based; design: dose 4.5 mg/kg, route intravenous
[35] = Apparent terminal half life in Sprague-Dawley rat at 19 mg/kg, ip; assay type: ADME, organism-based; design: dose 19 mg/kg, route intraperitoneal; details: in vivo, read-out: betat1/2(app) (converted)
Liver microsomes [36] = assay: Drug metabolism in rat liver microsomes assessed as mono-oxygenation at 1 uM by LC/MS analysis; assay type: ADME, Microsome
Rattus norvegicus [37] = assay: Oral bioavailability in Sprague-Dawley rat at 20 mg/kg; assay type: ADME, organism-based; details: in vivo
Rattus norvegicus [38] = assay: Bioavailability in Sprague-Dawley rat at 19 mg/kg, ip; assay type: ADME, organism-based; details: in vivo
in vivo [39] = details: Sprague-Dawley, rat, po, 20 mg/kg

## CCOC(=O)C1=C(O)/C(=C\c2cc(C)n(-c3ccc(F)cc3)c2C)N=C1C
[1]
  logD: 2.9
[2]
  microsomal CLint at 1 µM: 94 µL/min/mg
[3]
  Drug metabolism: Active

## CCOC(=O)C1=C(C)N/C(=C/c2cc(C)n(-c3cc(OC)c(OC)c(OO)c3)c2C)C1=O
[1]
  logD: 2.6
[2]
  microsomal CLint at 1 µM: 63 µL/min/mg

## CCOC(=O)C1=C(C)N/C(=C/c2cc(C)n(-c3cccc(OC)c3)c2C)C1=O
[1]
  logD: 2.9
Liver [4]
  Microsomal intrinsic clearance (CLint): 150 µL/min/mg

## CCOC(=O)C1=C(C)N/C(=C/c2cc(C)n(-c3ccc(SC(F)(F)F)cc3)c2C)C1=O
Liver [4]
  Microsomal intrinsic clearance (CLint): 76 µL/min/mg
[3]
  Drug metabolism: Active

## CCOC(=O)C1=C(C)N/C(=C/c2cc(C)n(-c3ccc(S(=O)(=O)C(F)(F)F)cc3)c2C)C1=O
Liver [4]
  Microsomal intrinsic clearance (CLint): 58 µL/min/mg

## CCOC(=O)C1=C(C)N/C(=C/c2cc(C)n(-c3ccc(SC)cc3)c2C)C1=O
Liver [4]
  Microsomal intrinsic clearance (CLint): 66 µL/min/mg
[3]
  Drug metabolism: Active

## CCOC(=O)C1=C(C)N/C(=C/c2cc(C)n(-c3ccncc3)c2C)C1=O
[1]
  logD: 3.2
[5]
  Drug metabolism: Active
Liver [4]
  Microsomal intrinsic clearance (CLint): 61 µL/min/mg
[3]
  Drug metabolism: Active

## CCOC(=O)C1=C(C)N/C(=C/c2cc(C)n(-c3cccnc3)c2C)C1=O
[1]
  logD: 2.1
Liver [4]
  Microsomal intrinsic clearance (CLint): 82 µL/min/mg

## CCOC(=O)C1=C(C)N/C(=C/c2cc(C)n(-c3ccc(N4CCOCC4)cc3)c2C)C1=O
[1]
  logD: 3.3
[6]
  Drug metabolism: Active
Liver [4]
  Microsomal intrinsic clearance (CLint): 31 µL/min/mg

## CCOC(=O)C1=C(C)N/C(=C/c2cc(C)n(Cc3ccc(C(F)(F)F)cc3)c2C)C1=O
Liver [4]
  Microsomal intrinsic clearance (CLint): 100 µL/min/mg

## CCOC(=O)C1=C(C)N/C(=C/c2cc(C)n(-c3ccc(CN4CCCCC4)cc3)c2C)C1=O
[1]
  logD: 8.5
Liver [4]
  Microsomal intrinsic clearance (CLint): 60 µL/min/mg

## CCOC(=O)C1=C(C)N/C(=C/c2cc(C)n(-c3ccc(CN4CCOCC4)cc3)c2C)C1=O
[1]
  logD: 6.7
Liver [4]
  Microsomal intrinsic clearance (CLint): 56 µL/min/mg

## CCOC(=O)C1=C(C)N/C(=C/c2cc(C)n(-c3ccc(CN(C)C)cc3)c2C)C1=O
[1]
  logD: 8.3
Liver [4]
  Microsomal intrinsic clearance (CLint): 31 µL/min/mg

## CCOC(=O)C1=C(C)N/C(=C/c2ccn(-c3ccccc3C(F)(F)F)c2)C1=O
Liver [4]
  Microsomal intrinsic clearance (CLint): 160 µL/min/mg

## CCOC(=O)C1=C(C)N/C(=C/c2ccn(-c3ccc(C(F)(F)F)cc3)c2)C1=O
Liver [4]
  Microsomal intrinsic clearance (CLint): 140 µL/min/mg
[3]
  Drug metabolism: Active

## CCOC(=O)C1=C(C)N/C(=C/c2cc(CC)n(-c3ccccc3C(F)(F)F)c2CC)C1=O
Liver [4]
  Microsomal intrinsic clearance (CLint): 140 µL/min/mg
[3]
  Drug metabolism: Active

## CC1=C(C(=O)OC(C)(C)C)C(=O)/C(=C\c2cc(C)n(-c3ccccc3C(F)(F)F)c2C)N1
[5]
  Drug metabolism: Active
Liver [4]
  Microsomal intrinsic clearance (CLint): 86 µL/min/mg
[3]
  Drug metabolism: Active

## CC1=C(C(=O)OCc2ccccc2)C(=O)/C(=C\c2cc(C)n(-c3ccccc3C(F)(F)F)c2C)N1
Liver [4]
  Microsomal intrinsic clearance (CLint): 560 µL/min/mg

## CC1=C(C(=O)O)C(=O)/C(=C\c2cc(C)n(-c3ccccc3C(F)(F)F)c2C)N1
[1]
  logD: 5.8
Liver [4]
  Microsomal intrinsic clearance (CLint): 22 µL/min/mg
[7]
  Drug metabolism: Active

## CC1=CC(=O)/C(=C\c2cc(C)n(-c3ccccc3C(F)(F)F)c2C)N1
Liver [4]
  Microsomal intrinsic clearance (CLint): 23 µL/min/mg

## CC1=C(C(N)=O)C(=O)/C(=C\c2cc(C)n(-c3ccccc3C(F)(F)F)c2C)N1
[3]
  Drug metabolism: Active

## CCOC(=O)C1=C(C)N/C(=C/c2cc(C)n(-c3ccc(Cl)cc3)c2C)C1=O
[1]
  logD: 3.4
Liver [4]
  Microsomal intrinsic clearance (CLint): 72 µL/min/mg

## CCOC(=O)C1=C(C)N/C(=C/c2cc(C)n(-c3ccc(Br)cc3)c2C)C1=O
[1]
  logD: 3.4
Liver [4]
  Microsomal intrinsic clearance (CLint): 62 µL/min/mg

## CCOC(=O)C1=C(C)N/C(=C/c2cc(C)n(-c3ccc(OC)cc3)c2C)C1=O
[1]
  logD: 3
Liver [4]
  Microsomal intrinsic clearance (CLint): 54 µL/min/mg
[3]
  Drug metabolism: Active

## CCOC(=O)C1=C(C)N/C(=C/c2cc(C)n(-c3ccc(N(C)C)cc3)c2C)C1=O
[1]
  logD: 3.4
[8]
  Drug metabolism: Active
Liver [4]
  Microsomal intrinsic clearance (CLint): 56 µL/min/mg

## CCOC(=O)C1=C(C)N/C(=C/c2cc(C)n(-c3ccc(C(F)(F)F)cc3)c2C)C1=O
Liver microsomes [9]
  CLH: 31 µL/mg/min
Liver microsomes [10]
  t1/2: 56 min
Liver microsomes [11]
  CLH: 49 µL/mg/min
[12]
  Vd: 19 L/kg
Rattus norvegicus [13]
  F: 4%
[14]
  Drug metabolism: Not Active
Liver microsomes [15]
  Drug metabolism: Not Active
[1]
  logD: 3.4
Liver [16]
  t1/2: 32.9 min
[17]
  Cmax: 190 nM
[18]
  half-life: 3.62 days
[19]
  clearance: 22 mL/min/kg
In vivo [20]
  Tmax: 1.67 h
Liver [4]
  Microsomal intrinsic clearance (CLint): 53 µL/min/mg
Liver microsomes [21]
  t1/2: 35 min
Liver microsomes [22]
  Drug metabolism: Not Active

## CCOC(=O)C1=C(C)N/C(=C/c2cc(C)n(-c3cccc(C(F)(F)F)c3)c2C)C1=O
[1]
  logD: 3.4
Liver [4]
  Microsomal intrinsic clearance (CLint): 97 µL/min/mg

## CCOC(=O)C1=C(C)N/C(=C/c2cc(C)n(-c3ccc(F)cc3F)c2C)C1=O
[1]
  logD: 3
Liver [4]
  Microsomal intrinsic clearance (CLint): 77 µL/min/mg
[3]
  Drug metabolism: Active

## CCOC(=O)C1=C(C)N/C(=C/c2cc(C)n(-c3ccccc3C(F)(F)F)c2C)C1=O
[23]
  Cmax: […]
[24]
  dose excreted: 0.01%
[25]
  Drug excretion: Not Active
Liver microsomes [9]
  CLH: […]
[26]
  half-life: […]
[27]
  dose excreted: […]
Liver microsomes [10]
  t1/2: […]
[28]
  Stability: Stable
Liver microsomes [11]
  CLH: […]
[29]
  Cmax: […]
[14]
  Drug metabolism: Not Active
[30]
  dose excreted: […]
[1]
  logD: […]
Liver [16]
  t1/2: […]
In vivo [31]
  Tmax: […]
[32]
  Vd: […]
[33]
  half-life: […]
[34]
  clearance: […]
[35]
  half-life: […]
Liver microsomes [36]
  Drug metabolism: Active
Rattus norvegicus [37]
  F: […]
Rattus norvegicus [38]
  F: 45.7%
In vivo [39]
  Tmax: […]
Liver microsomes [21]
  t1/2: […]
Liver microsomes [22]
  Drug metabolism: Not Active
[3]
  Drug metabolism: Active

Reference: ChEMBL document CHEMBL2331408, “Discovery and structure-activity relationships of pyrrolone antimalarials” (J Med Chem, 2013)
